Calls of active or inactive are those of the source. The calls are words filed in the database; no cut-off is given here. Non-standard residues stand in square brackets, D forms with d. Residues, ends and D or L forms follow the SMILES beside them. *: point of attachment. dPhe(4-CF3) = N[C@H](Cc1ccc(C(F)(F)F)cc1)C(=O)O; dBip = N[C@H](Cc1ccc(-c2ccccc2)cc1)C(=O)O; dPhe(3-Cl) = N[C@H](Cc1cccc(Cl)c1)C(=O)O; dPhe(3-Me) = Cc1cccc(C[C@@H](N)C(=O)O)c1; dPhe(4-Cl) = N[C@H](Cc1ccc(Cl)cc1)C(=O)O; dPhe(4-Me) = Cc1ccc(C[C@@H](N)C(=O)O)cc1; dPhe(2-Me) = Cc1ccccc1C[C@@H](N)C(=O)O; dPhe(3-F) = N[C@H](Cc1cccc(F)c1)C(=O)O; dPhe(4-F) = N[C@H](Cc1ccc(F)cc1)C(=O)O; 2Nal = N[C@@H](Cc1ccc2ccccc2c1)C(=O)O; dPhe(2-F) = N[C@H](Cc1ccccc1F)C(=O)O; dIgl = N[C@@H](C(=O)O)C1Cc2ccccc2C1; d(hPhe) = N[C@H](CCc1ccccc1)C(=O)O; Bn = c1ccc(C*)cc1; NHOH = ON*
Legend:
[1] = biological target: T1, Macrophage metalloelastase (Homo sapiens, UniProt P39900); assay: Binding affinity to recombinant human 15N-labelled MMP12 catalytic domain (Gly106 to Gly263 residues) expressed in Escherichia coli BL21 Codon Plus cells assessed as ratio of peak intensities of L212 and I220 in bound versus the unbound form at 10 uM by 1D-1H NMR analysis
Target sequence in this assay (P39900 106-470 limits assumed): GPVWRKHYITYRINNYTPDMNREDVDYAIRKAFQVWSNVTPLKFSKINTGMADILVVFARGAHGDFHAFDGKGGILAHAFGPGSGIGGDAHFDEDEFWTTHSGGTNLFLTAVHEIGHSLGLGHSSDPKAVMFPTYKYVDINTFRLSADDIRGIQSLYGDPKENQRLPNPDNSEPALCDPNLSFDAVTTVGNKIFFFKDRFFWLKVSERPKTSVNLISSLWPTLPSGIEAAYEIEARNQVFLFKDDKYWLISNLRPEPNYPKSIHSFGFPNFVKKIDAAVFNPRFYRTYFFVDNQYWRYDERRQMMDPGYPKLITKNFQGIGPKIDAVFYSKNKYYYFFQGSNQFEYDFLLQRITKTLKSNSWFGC

[2] = biological target: T1, Macrophage metalloelastase; assay: Inhibition of recombinant human MMP12 catalytic domain (Gly106 to Gly263 residues) expressed in Escherichia coli BL21 Codon Plus cells using 5-FAM/QXL520 FRET peptide as substrate preincubated for 15 mins followed by substrate addition and measured at 3 mins interval for 60 mins by fluorescence assay
Target sequence in this assay (P39900 whole entry, the tested form may be a part): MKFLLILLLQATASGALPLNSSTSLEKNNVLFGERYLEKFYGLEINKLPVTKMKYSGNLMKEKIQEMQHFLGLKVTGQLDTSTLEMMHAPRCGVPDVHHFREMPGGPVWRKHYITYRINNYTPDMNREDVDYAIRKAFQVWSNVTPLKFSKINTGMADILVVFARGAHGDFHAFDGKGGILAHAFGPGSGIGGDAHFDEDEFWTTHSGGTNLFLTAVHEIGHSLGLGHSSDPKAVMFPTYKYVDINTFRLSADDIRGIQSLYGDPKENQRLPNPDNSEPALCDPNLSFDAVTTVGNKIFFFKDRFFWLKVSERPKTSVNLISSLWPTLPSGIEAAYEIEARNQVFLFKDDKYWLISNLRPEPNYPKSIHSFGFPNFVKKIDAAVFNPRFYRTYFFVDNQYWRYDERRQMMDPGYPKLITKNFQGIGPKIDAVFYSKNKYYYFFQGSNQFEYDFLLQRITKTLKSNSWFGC

[3] = biological target: Collagenase 3 (Homo sapiens) (UniProt P45452); assay: Inhibition of recombinant human 6His-tagged MMP13 catalytic domain (104 to 274 residues) expressed in Escherichia coli at 4 to 25 nM using 5-FAM/QXL520 FRET peptide as substrate preincubated for 15 mins followed by substrate addition and measured at 3 mins interval for 60 mins by fluorescence assay; settings: dose nM 4-25, time 75.0 min
Procedure, shortened: (§1)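 Catalytic domains, 10 ng enzyme, preincubated with inhibitor 15 min at RT. FRET substrate (SensoLyte 520 kit) then added, fluorescence read every 3 min for 60 min. Inhibitors at 25 nM or 4 nM; percent inhibition reported.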

[4] = biological target: Matrix metalloproteinase-14 (Homo sapiens) (UniProt P50281); assay: (§2) Inhibition of recombinant human His-tagged MMP14 expressed in Escherichia coli at 4 to 25 nM using 5-FAM/QXL520 FRET peptide as substrate preincubated for 15 mins followed by substrate addition and measured at 3 mins interval for 60 mins by fluorescence assay; settings: dose nM 4-25, time 75.0 min; procedure, shortened: as §1
[5] = biological target: Matrix metalloproteinase-9 (Homo sapiens) (UniProt P14780); assay: Inhibition of recombinant human 6His-tagged MMP9 catalytic domain (112 to 445 residues) expressed in Escherichia coli at 4 to 25 nM using 5-FAM/QXL520 FRET peptide as substrate preincubated for 15 mins followed by substrate addition and measured at 3 mins interval for 60 mins by fluorescence assay; settings: dose nM 4-25, time 75.0 min; procedure, shortened: as §1
Sequence of Matrix metalloproteinase-9 (Homo sapiens) (P14780 whole entry, the tested form may be a part): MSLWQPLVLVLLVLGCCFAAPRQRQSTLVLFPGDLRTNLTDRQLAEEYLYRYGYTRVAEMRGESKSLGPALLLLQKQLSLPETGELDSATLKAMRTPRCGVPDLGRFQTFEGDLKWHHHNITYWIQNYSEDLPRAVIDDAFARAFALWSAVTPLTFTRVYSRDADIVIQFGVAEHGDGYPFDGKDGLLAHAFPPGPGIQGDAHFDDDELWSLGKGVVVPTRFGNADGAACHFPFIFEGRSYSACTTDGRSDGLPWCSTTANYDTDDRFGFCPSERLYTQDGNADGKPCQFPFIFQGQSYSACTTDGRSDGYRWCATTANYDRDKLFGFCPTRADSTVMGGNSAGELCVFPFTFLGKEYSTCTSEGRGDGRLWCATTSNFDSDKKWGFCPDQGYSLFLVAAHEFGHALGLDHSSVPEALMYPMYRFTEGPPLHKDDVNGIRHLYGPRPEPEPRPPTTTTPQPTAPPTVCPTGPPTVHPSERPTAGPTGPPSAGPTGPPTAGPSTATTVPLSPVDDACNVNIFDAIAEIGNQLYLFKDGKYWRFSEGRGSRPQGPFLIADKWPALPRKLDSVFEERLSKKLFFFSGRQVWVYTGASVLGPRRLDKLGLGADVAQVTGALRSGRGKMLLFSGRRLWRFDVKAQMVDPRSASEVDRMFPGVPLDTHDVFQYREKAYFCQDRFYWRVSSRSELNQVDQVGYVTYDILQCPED

[6] = biological target: T2, Interstitial collagenase (Homo sapiens) (UniProt P03956); assay: Inhibition of recombinant human 6His-tagged MMP1 catalytic domain (106 to 261 residues) expressed in Escherichia coli at 4 to 25 nM using 5-FAM/QXL520 FRET peptide as substrate preincubated for 15 mins followed by substrate addition and measured at 3 mins interval for 60 mins by fluorescence assay; settings: dose nM 4-25, time 75.0 min; procedure, shortened: as §1
T2 sequence (whole entry): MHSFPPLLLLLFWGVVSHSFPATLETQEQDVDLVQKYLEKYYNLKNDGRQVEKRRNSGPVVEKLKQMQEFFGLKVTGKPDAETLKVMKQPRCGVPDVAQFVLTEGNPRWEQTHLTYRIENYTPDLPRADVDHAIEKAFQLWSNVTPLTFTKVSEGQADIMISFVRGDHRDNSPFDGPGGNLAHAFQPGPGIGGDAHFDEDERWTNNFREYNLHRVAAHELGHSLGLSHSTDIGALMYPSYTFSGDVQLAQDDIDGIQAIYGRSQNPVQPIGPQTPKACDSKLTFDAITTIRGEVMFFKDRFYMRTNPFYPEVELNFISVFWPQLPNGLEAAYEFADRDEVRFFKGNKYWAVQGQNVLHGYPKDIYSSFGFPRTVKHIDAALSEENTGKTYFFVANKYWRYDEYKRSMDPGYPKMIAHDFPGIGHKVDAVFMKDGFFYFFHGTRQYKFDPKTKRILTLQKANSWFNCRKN

Mus musculus [7] = assay: Protection against porcine elastase-induced emphysema in ip dosed C57BL/6 mouse model assessed as effect on total BALF cellularity/influx administered once daily for 7 days measured 21 days post initial elastase instillation; assay type: functional, organism-based; settings: time 19.0 day
Procedure, shortened: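 Same elastase and dosing scheme as line 10 (C57BL/6, intranasal 0.9 U PPE, daily i.p. for 7 days from day 2). At day 21 BAL cell pellet taken up in 200 μl PBS and counted on a hemocytometer. Cytospin differentials of 300 cells per slide. Two-way ANOVA with Tukey post-hoc.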

Mus musculus [8] = assay: Protection against porcine elastase-induced emphysema in ip dosed C57BL/6 mouse model assessed as decrease in emphysema-like pathology administered once daily for 7 days measured 21 days post initial elastase instillation by H and E staining based light microscopic analysis; assay type: functional, organism-based; settings: time 19.0 day
Procedure, shortened: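 Male and female C57BL/6 mice, 6–8 weeks, given one intranasal dose of 0.9 U porcine pancreatic elastase in 50 μl PBS (saline controls). From day 2, daily i.p. vehicle or inhibitor for 7 days. At day 21 lungs formalin-inflated at 20 cm pressure, paraffin-embedded, H&E-stained and imaged at 10x. Mean linear intercept = line length/alveolar wall intersections. Two-way ANOVA with Tukey.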

[9] = biological target: Stromelysin-1 (Homo sapiens) (UniProt P08254); assay: as §2, with “MMP3 catalytic domain (Pro19 to Glu271 residues)” for “MMP14”; settings: dose nM 4-25, time 75.0 min; procedure, shortened: as §1
Sequence of Stromelysin-1 (Homo sapiens) (P08254 100-477 limits assumed): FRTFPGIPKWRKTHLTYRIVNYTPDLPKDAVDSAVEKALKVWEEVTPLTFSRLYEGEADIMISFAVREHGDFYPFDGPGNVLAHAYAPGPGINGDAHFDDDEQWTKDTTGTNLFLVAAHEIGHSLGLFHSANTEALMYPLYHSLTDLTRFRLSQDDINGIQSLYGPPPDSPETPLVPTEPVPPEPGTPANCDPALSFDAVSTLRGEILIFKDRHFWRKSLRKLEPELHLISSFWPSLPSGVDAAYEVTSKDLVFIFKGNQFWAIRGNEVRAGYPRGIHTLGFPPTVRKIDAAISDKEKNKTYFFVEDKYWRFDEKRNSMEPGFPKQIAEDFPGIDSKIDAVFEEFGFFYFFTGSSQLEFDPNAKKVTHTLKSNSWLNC

[10] = biological target: T1, Macrophage metalloelastase; assay: Potency index, ratio of MMP408 IC50 to test compound IC50 for inhibition of recombinant human MMP12 catalytic domain (Gly106 to Gly263 residues) expressed in Escherichia coli BL21 Codon Plus cells
Target sequence in this assay (P39900 106-470 limits assumed): as the sequence (P39900 106-470 limits assumed) above

[11] = Tmax in Balb/c mouse at 30 mg/kg, ip by LC-MS/MS analysis; assay type: ADME, organism-based; settings: in vivo
Procedure, shortened: (§3)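 Single i.p. dose of 30 mg/kg to 5 Balb-C mice (22–26 g) in 10% DMSO, 40% PEG400, 10% (2-hydroxypropyl)-β-cyclodextrin in PBS. Retro-orbital blood taken at 30 min, 1, 2, 4, 8 and 24 h. Plasma drug measured by extraction and LC/MS against a calibration curve of purified agent.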

[12] = Half life in Balb/c mouse at 30 mg/kg, ip by LC-MS/MS analysis; assay type: ADME, organism-based; settings: in vivo; procedure, shortened: as §3
[13] = Ratio of Cmax in Balb/c mouse at 30 mg/kg, ip to IC90 for inhibition of recombinant human MMP12 catalytic domain (Gly106 to Gly263 residues) expressed in Escherichia coli BL21 Codon Plus cells; assay type: organism-based; settings: in vivo
[14] = Cmax in Balb/c mouse at 30 mg/kg, ip by LC-MS/MS analysis; assay type: ADME, organism-based; parameters: route intraperitoneal, dose 30 mg/kg; settings: in vivo; procedure, shortened: as §3

SMILES | Ratio [1] | IC50 [2] [nM] | further results
CC(=O)N[C@@H](COCc1ccccc1)C(=O)N[C@H](CCc1ccc(C(F)(F)F)cc1)C(=O)N[C@H](Cc1ccccc1)C(=O)NO | 1 | 16.7 | 
CC(=O)N[C@@H](COCc1ccccc1)C(=O)N[C@H](CCc1ccccc1)C(=O)N[C@H](Cc1ccc(OC(C)=O)cc1)C(=O)NO (Ac-Ser(Bn)-[d(hPhe)]-[dY](Ac)-{NHOH}) | 1 | 36.1 | 
COc1ccc(CC[C@@H](NC(=O)[C@H](COCc2ccccc2)NC(C)=O)C(=O)N[C@H](Cc2ccccc2)C(=O)NO)cc1 | > 1 | 16.3 | 
CC(=O)N[C@@H](COCc1ccccc1)C(=O)N[C@H](CCc1ccccc1)C(=O)N[C@H](Cc1ccccc1C)C(=O)NO (Ac-Ser(Bn)-[d(hPhe)]-[dPhe(2-Me)]-{NHOH}) | < 1 |  | 
CC(=O)N[C@@H](COCc1ccccc1)C(=O)N[C@H](CCc1ccccc1)C(=O)N[C@H](Cc1ccccc1)C(=O)NO (Ac-Ser(Bn)-[d(hPhe)]-[dF]-{NHOH}) | > 1 | 26.5 | inhibition [3]: inactive; inhibition [4]: inactive; inhibition [5]: inactive; inhibition [6]: inactive
CC(=O)N[C@@H](COCc1ccccc1)C(=O)N[C@H](CCc1ccccc1)C(=O)N[C@H](Cc1ccc(C(F)(F)F)cc1)C(=O)NO (Ac-Ser(Bn)-[d(hPhe)]-[dPhe(4-CF3)]-{NHOH}) | 1 | 57.1 | 
CC(=O)N[C@@H](COCc1ccccc1)C(=O)N[C@H](CCc1ccccc1)C(=O)N[C@H](Cc1ccc(Cl)cc1)C(=O)NO (Ac-Ser(Bn)-[d(hPhe)]-[dPhe(4-Cl)]-{NHOH}) | > 1 | 35.1 | 
COc1ccc(CCC[C@H](NC(C)=O)C(=O)N[C@H](CCc2ccccc2)C(=O)N[C@H](Cc2ccccc2)C(=O)NO)cc1 | > 1 | 20.5 | 
CC(=O)N[C@@H](COCc1ccccc1)C(=O)N[C@H](CCc1ccccc1)C(=O)N[C@H](Cc1cccc(Cl)c1)C(=O)NO (Ac-Ser(Bn)-[d(hPhe)]-[dPhe(3-Cl)]-{NHOH}) | > 1 | 47.2 | 
CC(=O)N[C@@H](COCc1ccccc1)C(=O)N[C@H](CCc1ccccc1)C(=O)N[C@H](Cc1ccc(OS(=O)(=O)F)cc1)C(=O)NO | < 1 |  | 
CC(=O)N[C@@H](Cc1c[nH]c2ccccc12)C(=O)N[C@H](CCc1ccccc1)C(=O)N[C@H](Cc1ccccc1)C(=O)NO (HELM PEPTIDE1{[ac].W.[O=C([C@@H](CCc1ccccc1)N[*:1])[*:2]].[dF].[ON[*:1]]}$$$$V2.0) | 1 | 34.9 | 
COC(=O)Nc1ccc2oc3cc(S(=O)(=O)N[C@@H](C(=O)O)C(C)C)ccc3c2c1 |  |  | Activity (Mus musculus [7]): inactive; Activity (Mus musculus [8]): Active
CC(=O)N[C@@H](COCc1ccccc1)C(=O)N[C@H](CCc1ccccc1)C(=O)N[C@H](Cc1cccc(C)c1)C(=O)NO (Ac-Ser(Bn)-[d(hPhe)]-[dPhe(3-Me)]-{NHOH}) | > 1 | 35.5 | 
CC(=O)N[C@@H](COCc1ccccc1)C(=O)N[C@H](CCc1ccccc1)C(=O)N[C@H](Cc1ccc(F)c(F)c1F)C(=O)NO | 1 | 75.9 | 
CC(=O)N[C@@H](COCc1ccccc1)C(=O)N[C@H](CCc1ccccc1)C(=O)N[C@H](Cc1ccc(C)cc1)C(=O)NO (Ac-Ser(Bn)-[d(hPhe)]-[dPhe(4-Me)]-{NHOH}) | > 1 | 20.9 | 
CC(=O)N[C@@H](COCc1ccccc1)C(=O)N[C@H](Cc1ccc(-c2ccccc2)cc1)C(=O)N[C@H](Cc1ccccc1)C(=O)NO (Ac-Ser(Bn)-[dBip]-[dF]-{NHOH}) | inactive |  | 
CNC(=O)[C@H](Cc1c[nH]c2ccccc12)NC(=O)[C@@H](CC(=O)NO)CC(C)C [ILOMASTAT] |  | 2.4 | inhibition [9]: Active
COc1ccc(CCC[C@H](NC(=O)CN2CCOCC2)C(=O)N[C@H](CCc2ccc(OC)cc2)C(=O)N[C@H](Cc2ccc(C)cc2)C(=O)NO)cc1 |  | 4.4 | inhibition [3]: inactive; inhibition [9]: Active; Ratio IC50 [10]: > 5; Activity (Mus musculus [7]): inactive; inhibition [4]: inactive; inhibition [5]: inactive; Activity (Mus musculus [8]): Active; inhibition [6]: inactive
CC(=O)N[C@@H](CCCc1ccccc1)C(=O)N[C@H](CCc1ccccc1)C(=O)N[C@H](Cc1ccccc1)C(=O)NO | > 1 | 19.5 | 
CC(=O)N[C@@H](COCc1ccccc1)C(=O)N[C@H](CCc1ccccc1)C(=O)N[C@H](Cc1ccccc1F)C(=O)NO (Ac-Ser(Bn)-[d(hPhe)]-[dPhe(2-F)]-{NHOH}) | > 1 | 27.8 | 
CC(=O)N[C@@H](COCc1ccccc1)C(=O)N[C@@H](C(=O)N[C@H](Cc1ccccc1)C(=O)NO)C1Cc2ccccc2C1 (Ac-Ser(Bn)-[dIgl]-[dF]-{NHOH}) | inactive |  | 
CC(=O)N[C@@H](COCc1ccccc1)C(=O)N[C@H](CCc1ccccc1)C(=O)N[C@H](Cc1ccc(O)cc1)C(=O)NO (Ac-Ser(Bn)-[d(hPhe)]-[dY]-{NHOH}) | > 1 | 42.1 | 
COc1ccc(CC[C@@H](NC(=O)[C@H](CCCc2ccccc2)NC(=O)CN2CCOCC2)C(=O)N[C@H](Cc2ccc(C)cc2)C(=O)NO)cc1 |  | 4.5 | inhibition [3]: inactive; Tmax [11]: 2 h; inhibition [9]: Active; half-life [12]: 5 h; Ratio [13]: > 20; Ratio IC50 [10]: > 5; Activity (Mus musculus [7]): inactive; inhibition [4]: inactive; Cmax [14]: 580 nM; inhibition [5]: inactive; Activity (Mus musculus [8]): Active; inhibition [6]: inactive
CC(=O)N[C@@H](COCc1ccccc1)C(=O)N[C@H](CCCc1ccccc1)C(=O)N[C@H](Cc1ccccc1)C(=O)NO | < 1 |  | 
CC(=O)N[C@@H](COCc1ccccc1)C(=O)N[C@H](CCc1ccccc1)C(=O)N[C@H](Cc1cccc(F)c1)C(=O)NO (Ac-Ser(Bn)-[d(hPhe)]-[dPhe(3-F)]-{NHOH}) | > 1 | 30.2 | 
CC(=O)N[C@@H](Cc1ccc2ccccc2c1)C(=O)N[C@H](CCc1ccccc1)C(=O)N[C@H](Cc1ccccc1)C(=O)NO (Ac-[2Nal]-[d(hPhe)]-[dF]-{NHOH}) | < 1 | 138 | 
CC(=O)N[C@@H](COCc1ccccc1)C(=O)N[C@H](CCc1ccccc1)C(=O)N[C@H](Cc1ccc(F)cc1)C(=O)NO (Ac-Ser(Bn)-[d(hPhe)]-[dPhe(4-F)]-{NHOH}) | > 1 | 42 | 

From ChEMBL document CHEMBL4699596, “Therapeutic Targeting of MMP-12 for the Treatment of Chronic Obstructive Pulmonary Disease” (J Med Chem, 2020)
